{"source": "paper PMC4576993", "about": "(Leukemia, 2011)", "key": {"[1]": {"assay": "Plasma vosaroxin pharmacokinetics in patients", "type": "in vivo, human", "details": "for half-life: T1/2, mean"}, "[2]": {"assay": "Renal excretion of vosaroxin and metabolites in urine, 24 h after first dose", "type": "in vivo, human", "details": "24 h after first dose, 18 and 27 mg/m^2 weekly, eight patients"}, "[3]": {"details": "rat tissue distribution studies; no reference given; cited from earlier work"}, "[4]": {"system": "phosphorylated H2AX (γH2AX) in peripheral blood blasts", "assay": "γH2AX in patient peripheral blood blasts by flow cytometry", "type": "in vivo, human", "summary_of_the_method": "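Peripheral blood blasts from 10 weekly-schedule patients were sampled on days 1 and 8, predose and 2 h postdose. Ficoll-enriched cells were fixed in 70% ethanol at 4 °C and stained in TBS/4% FBS/0.1% Triton X-100. Primary was anti-phospho-Ser139 H2AX or IgG1 isotype (1:500, 2 h), then Alexa488 anti-mouse (1:200, 1 h) with 5 μg/ml RNase, then 2% formaldehyde. Flow cytometry used […]. %γH2AX-positive was set against isotype overlays.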"}, "[5]": {"details": "non-clinical toxicology studies; no reference given; cited from earlier work"}}, "note": "Entries after “also recorded” stand apart in the source; their conditions may differ.", "data": [{"smiles": "CN[C@H]1CN(c2ccc3c(=O)c(C(=O)O)cn(-c4nccs4)c3n2)C[C@@H]1OC", "note": "[vosaroxin, (+)-1,4-dihydro-7-(trans-3-methoxy-4-methylamino-1-pyrrolidinyl)-4-oxo-1-(2-thiazolyl)-1,8-naphthyridine-3-carboxylic acid]", "values": [{"measurement": "Differences in clearance based on age, sex, body weight or body surface area", "setting": "[1]; age overall and <65 versus ≥65 years", "value": "No significant differences in clearance"}, {"measurement": "Average total body clearance", "setting": "[1]; all patients", "value": 2, "unit": "l/h/m^2"}, {"measurement": "Induction or inhibition of vosaroxin metabolism after repeated doses", "setting": "[1]; clearance compared weekly vs days 1, 4, 8 and 11", "value": "No induction or inhibition of vosaroxin metabolism was evident"}, {"measurement": "Plasma exposure (AUC) versus dose", "setting": "[1]; dose range 9–90 mg/m^2", "value": "dose proportional; also recorded: increased proportionally with an increase in dose"}, {"measurement": "AUC(0-t)", "setting": "[1]; human, plasma, intravenous, 72 mg/m2", "value": 32500, "unit": "ng·h/mL"}, {"measurement": "AUC(0-inf)", "setting": "[1]; human, plasma, intravenous, 72 mg/m2, AUCinf, mean, weekly, Day 1, 72 mg/m^2, N 11, cycle 1", "value": 39400, "unit": "ng·h/mL"}, {"measurement": "clearance", "setting": "[1]; human, plasma, intravenous, 72 mg/m2, CL, mean, weekly, Day 1, 72 mg/m^2, N 11, cycle 1", "value": 69.3, "unit": "mL/min"}, {"measurement": "MRT", "setting": "[1]; human, plasma, intravenous, 72 mg/m2, MRT, mean, weekly, Day 1, 72 mg/m^2, N 11, cycle 1", "value": 33.9, "unit": "h"}, {"measurement": "Vd", "setting": "[1]; human, plasma, intravenous, 72 mg/m2, Vss, mean, weekly, Day 1, 72 mg/m^2, N 11, cycle 1", "value": 130, "unit": "L"}, {"measurement": "Cmax", "setting": "[1]; human, plasma, intravenous, 72 mg/m^2", "value": 1920, "unit": "ng/mL"}, {"measurement": "AUC(0-inf)", "setting": "[1]; human, plasma, intravenous, AUCinf, mean, twice weekly, Day 1, 9–50 mg/m^2, N 31, cycle 1", "value": 14200, "unit": "ng·h/mL"}, {"measurement": "AUC(0-inf)", "setting": "[1]; human, plasma, intravenous, AUCinf, mean, twice weekly, Day 8, 9–50 mg/m^2, N 29, cycle 1", "value": 15600, "unit": "ng·h/mL"}, {"measurement": "AUC(0-inf)", "setting": "[1]; human, plasma, intravenous, AUCinf, mean, twice weekly, Day 11, 9–50 mg/m^2, N 28, cycle 1", "value": 16000, "unit": "ng·h/mL"}, {"measurement": "clearance", "setting": "[1]; human, plasma, intravenous, Average total body clearance, all patients", "value": 66.7, "unit": "mL/min"}, {"measurement": "clearance", "setting": "[1]; human, plasma, intravenous, CL, mean, twice weekly, Day 1, 9–50 mg/m^2, N 31, cycle 1", "value": 72.8, "unit": "mL/min"}, {"measurement": "clearance", "setting": "[1]; human, plasma, intravenous, CL, mean, twice weekly, Day 8, 9–50 mg/m^2, N 29, cycle 1", "value": 75.7, "unit": "mL/min"}, {"measurement": "clearance", "setting": "[1]; human, plasma, intravenous, CL, mean, twice weekly, Day 11, 9–50 mg/m^2, N 28, cycle 1", "value": 75.3, "unit": "mL/min"}, {"measurement": "clearance", "setting": "[1]; human, plasma, intravenous, CL, mean, weekly, Day 1, 18–90 mg/m^2, N 41, cycle 1", "value": 65.3, "unit": "mL/min"}, {"measurement": "MRT", "setting": "[1]; human, plasma, intravenous, MRT, mean, twice weekly, Day 1, 9–50 mg/m^2, N 31, cycle 1", "value": 33.9, "unit": "h"}, {"measurement": "MRT", "setting": "[1]; human, plasma, intravenous, MRT, mean, twice weekly, Day 8, 9–50 mg/m^2, N 29, cycle 1", "value": 28.6, "unit": "h"}, {"measurement": "MRT", "setting": "[1]; human, plasma, intravenous, MRT, mean, twice weekly, Day 11, 9–50 mg/m^2, N 28, cycle 1", "value": 30.8, "unit": "h"}, {"measurement": "half-life", "setting": "[1]; human, plasma, intravenous, twice weekly, Day 1, 9–50 mg/m^2, N 31, cycle 1", "value": 26.6, "unit": "h"}, {"measurement": "half-life", "setting": "[1]; human, plasma, intravenous, twice weekly, Day 4, 9–50 mg/m^2, N 30, cycle 1", "value": 28.2, "unit": "h"}, {"measurement": "Vd", "setting": "[1]; human, plasma, intravenous, Vss, mean, twice weekly, Day 1, 9–50 mg/m^2, N 31, cycle 1", "value": 142, "unit": "L"}, {"measurement": "Vd", "setting": "[1]; human, plasma, intravenous, Vss, mean, twice weekly, Day 8, 9–50 mg/m^2, N 29, cycle 1", "value": 126, "unit": "L"}, {"measurement": "Vd", "setting": "[1]; human, plasma, intravenous, Vss, mean, twice weekly, Day 11, 9–50 mg/m^2, N 28, cycle 1", "value": 136, "unit": "L"}, {"measurement": "Drug accumulation (AUC72 ratio) day 11/day 1", "setting": "[1]; twice-weekly schedule, repeated doses, n=28, P<0.05", "value": 1.2}, {"measurement": "Drug accumulation (AUC72 ratio) day 4/day 1", "setting": "[1]; twice-weekly schedule, repeated doses, n=29, P<0.05", "value": 1.2}, {"measurement": "Average renal excretion of the total dose infused", "setting": "[2]", "value": 2.35, "unit": "%"}, {"measurement": "Concentration in bone marrow relative to blood", "setting": "[3]", "value": "~ 30 fold"}, {"measurement": "Increase in γH2AX", "setting": "[4]; day 1, 2 h postdose, patients with blasts ≥5%", "value": 1.8, "unit": "fold"}, {"measurement": "Increase in γH2AX", "setting": "[4]; day 1, 2 h postdose, patients with bone marrow blasts <5% after treatment", "value": 2.6, "unit": "fold"}, {"measurement": "Increase in γH2AX", "setting": "[4]; day 8, 2 h postdose, patients with blasts ≥5%", "value": 1.7, "unit": "fold"}, {"measurement": "Increase in γH2AX", "setting": "[4]; day 8, 2 h postdose, patients with bone marrow blasts <5% after treatment", "value": 3.8, "unit": "fold"}, {"measurement": "Patients with increased γH2AX after the first dose", "setting": "[4]; weekly schedule, 50 mg/m^2 or higher, 2 h postdose day 1", "value": "7 of 10"}, {"measurement": "Patients with γH2AX higher than at baseline before treatment on day 8", "setting": "[4]; weekly schedule, day 8 predose", "value": "9 of 10"}, {"measurement": "Primary adverse effects", "setting": "[5]", "value": "myelosuppression and gastrointestinal toxicity"}]}]}
